Paper PMC8320078 (ACS Omega, 2021)

Tests used:
[1] = test system: formation of AGEs induced by glucose or methylglyoxal; details: at 100 μM; cited from earlier work
DPPH assay = details: mean ± SD; for DPPH assay TEAC: isolated compounds
Procedure, shortened: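 Reduction of the DPPH free radical by extracts, fractions or isolated compounds, done in 96-well format following a published procedure. Quercetin and ascorbic acid were positive controls and MeOH the negative control. Runs were in triplicate (n = 3), reported as mean ± SD. Total antioxidant capacity was expressed as trolox equivalent antioxidant capacity (TEAC).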

FRAP assay = details: isolated compounds; mean ± SD
Procedure, shortened: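 FRAP: Fe3+ is reduced to Fe2+, which TPTZ chelates to form the Fe2+-TPTZ complex. Activity of isolated compounds was read from a trolox standard curve (7.78–1000 μM) and expressed as μM TE/mM. Quercetin and ascorbic acid were positive controls, MeOH the negative control. Triplicate runs (n = 3); mean ± SD.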

ABTS assay = details: isolated compounds; mean ± SD
Procedure, shortened: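 ABTS radical-scavenging capacity of isolated compounds, from a modified literature method. Activity was read from a trolox calibration curve (7.78–1000 μM) and expressed as trolox equivalents (μM TE/mM). Ascorbic acid and quercetin served as positive controls, MeOH as negative control. Each sample was run in triplicate (n = 3); values are mean ± SD.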

[2] = test system: formation of advanced glycation end products (AGEs), BSA-fructose model; assay: BSA-fructose antiglycation assay; type: biochemical, bovine; details: read-out: BSA-fructose model IC50; isolated compounds; mean ± SD
[3] = test system: formation of advanced glycation end products (AGEs), BSA-methylglyoxal model; assay: BSA-methylglyoxal antiglycation assay; type: biochemical, bovine; details: read-out: BSA-methylglyoxal model IC50; isolated compounds; mean ± SD
[4] = molecular target: T1, porcine pancreatic lipase (PPL) (Sus scrofa, UniProt P00591); assay: Inhibition of pancreatic lipase; type: biochemical; details: read-out: lipase assay IC50, mean ± SD
T1 sequence (P00591 1-450): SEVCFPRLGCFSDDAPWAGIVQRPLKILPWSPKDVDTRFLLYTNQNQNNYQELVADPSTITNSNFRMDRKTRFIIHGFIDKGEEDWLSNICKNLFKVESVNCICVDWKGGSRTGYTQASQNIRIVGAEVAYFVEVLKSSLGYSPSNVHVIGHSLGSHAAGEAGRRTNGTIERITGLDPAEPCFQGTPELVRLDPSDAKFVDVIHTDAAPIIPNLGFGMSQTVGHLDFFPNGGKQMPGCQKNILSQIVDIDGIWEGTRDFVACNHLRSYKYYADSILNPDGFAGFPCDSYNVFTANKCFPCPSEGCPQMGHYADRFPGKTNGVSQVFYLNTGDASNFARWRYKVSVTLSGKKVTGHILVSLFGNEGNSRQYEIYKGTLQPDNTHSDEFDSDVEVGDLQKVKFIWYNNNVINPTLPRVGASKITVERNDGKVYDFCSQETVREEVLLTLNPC

α-glucosidase (yeast) = α-glucosidase (yeast) (Saccharomyces cerevisiae, UniProt P53341); assay: Inhibition of α-glucosidase; type: biochemical; details: read-out: α-glucosidase assay IC50; yeast enzyme; mean ± SD
Sequence of α-glucosidase (yeast) (P53341 whole entry): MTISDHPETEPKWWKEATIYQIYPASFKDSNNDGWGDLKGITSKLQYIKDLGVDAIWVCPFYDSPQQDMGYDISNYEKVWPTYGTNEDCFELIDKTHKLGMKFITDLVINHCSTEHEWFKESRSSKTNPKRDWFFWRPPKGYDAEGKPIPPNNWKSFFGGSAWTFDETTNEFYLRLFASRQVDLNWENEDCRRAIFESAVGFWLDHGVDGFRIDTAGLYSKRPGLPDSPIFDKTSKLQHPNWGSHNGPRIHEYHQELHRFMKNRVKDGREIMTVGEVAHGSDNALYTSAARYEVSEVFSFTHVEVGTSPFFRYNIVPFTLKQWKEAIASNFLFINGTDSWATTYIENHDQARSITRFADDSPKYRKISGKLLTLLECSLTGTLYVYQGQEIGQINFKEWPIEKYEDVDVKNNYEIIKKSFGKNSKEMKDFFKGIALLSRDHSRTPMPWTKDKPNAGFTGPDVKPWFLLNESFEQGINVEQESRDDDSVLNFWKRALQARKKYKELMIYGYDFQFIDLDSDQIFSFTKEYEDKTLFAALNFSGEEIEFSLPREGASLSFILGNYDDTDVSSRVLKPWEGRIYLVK

| Compound | DPPH assay EC50 (DPPH assay; extracts/fractions) [µg/mL] | IC50 [2] [µM] | IC50 [3] [mM] | efficacy against formation of AGEs [1] | DPPH assay TEAC (DPPH assay) [μM TE/mM] | FRAP assay TEAC (FRAP assay) [μM TE/mM] | ABTS assay TEAC (ABTS assay) [μM TE/mM] | IC50 [4] [µM] | IC50 (α-glucosidase (yeast)) [µM] |
| --- | --- | --- | --- | --- | --- | --- | --- | --- | --- |
| O=c1cc(-c2ccc(O)cc2)oc2c([C@@H]3O[C@H](CO)[C@@H](O)[C@H](O)[C@H]3O)c(O)cc(O)c12 [vitexin] |  |  |  | over 85% |  |  |  |  |  |
| CC[C@H](CC[C@@H](C)[C@H]1CC[C@H]2[C@@H]3CC=C4C[C@@H](O)CC[C@]4(C)[C@H]3CC[C@]12C)C(C)C [β-sitosterol] |  | > 1300 | > 1.3 |  | 37.87 ± 11.03 | 13.50 ± 3.48 | 3.42 ± 9.77 |  |  |
| CO[C@@H]1[C@@H](O)[C@H](O[C@H]2CC[C@@]3(C)C(=CC[C@]4(O)[C@@H]3CC[C@]3(C)[C@@H]([C@H](C)O[C@@H]5O[C@H](CO)[C@@H](O)[C@H](OC(=O)CC(C)C)[C@H]5O)CC[C@@]34O)C2)O[C@H](C)[C@@H]1O[C@@H]1O[C@H](CO)[C@@H](O)[C@H](O)[C@H]1O [compound 2, 3β,8β,14β,20-tetrahydroxy-(20S)-pregn-5-ene-3-O-β-D-glucopyranosyl-(1 → 4)-O-β-D-digitaloside-20-O-3-Isoval-β-D-glucopyranoside] |  |  | > 1.3 |  | 30.27 ± 2.70 | 23.08 ± 1.89 | 9.19 ± 15.59 | > 100 | 670 ± 10 |
| O=c1cc(-c2ccc(O)cc2)oc2cc(O)c([C@@H]3O[C@H](CO)[C@@H](O)[C@H](O)[C@H]3O)c(O)c12 [isovitexin] |  |  |  | over 85% |  |  |  |  |  |

Further lines, with some results ahead:

| DPPH assay EC50 (DPPH assay; extracts/fractions) [µg/mL] | IC50 [2] [µM] | IC50 [3] [mM] | Compound | efficacy against formation of AGEs [1] | DPPH assay TEAC (DPPH assay) [μM TE/mM] | FRAP assay TEAC (FRAP assay) [μM TE/mM] | ABTS assay TEAC (ABTS assay) [μM TE/mM] | IC50 [4] [µM] | IC50 (α-glucosidase (yeast)) [µM] |
| --- | --- | --- | --- | --- | --- | --- | --- | --- | --- |
| 2.76 ± 1.63 |  |  | O=C1O[C@H]([C@@H](O)CO)C(O)=C1O [ascorbic acid, reference compound] |  | 802.73 ± 32.63 | 1195.58 ± 4.41 | 1132.84 ± 20.25 |  |  |
|  | 1032 ± 2.48 | > 1.3 | CC[C@H](CC[C@@H](C)[C@H]1CC[C@H]2[C@@H]3CC=C4C[C@@H](O[C@@H]5O[C@H](CO)[C@@H](O)[C@H](O)[C@H]5O)CC[C@]4(C)[C@H]3CC[C@]12C)C(C)C [β-sitosterol-glucoside] |  | 36.27 ± 10.39 | 66.21 ± 16.25 | 11.81 ± 7.07 |  |  |
|  | 502 ± 70.9 | > 1.3 | 12β-O-benzoyl 3β,8β,12β,14β,20-pentahydroxy-(20S)-pregn-5-ene-3-O-β-D-glucopyranosyl-(1 → 4)-O-β-D-digitaloside [compound 1] |  | 43.30 ± 3.12 | 17.96 ± 4.25 | 12.14 ± 14.86 | > 100 | 920 ± 20 |
|  | 50.6 ± 3.9 | 0.8473 ± 0.00104 | O=c1c(O)c(-c2ccc(O)c(O)c2)oc2cc(O)cc(O)c12 [quercetin, reference compound] |  | 953.94 ± 4.17 | 1373.75 ± 35.39 | 1435.38 ± 14.02 |  |  |
